Results from ChEMBL document CHEMBL1152649, “Synthesis, cytotoxicity and human telomerase inhibition activities of a series of 1,2-heteroannelated anthraquinones and anthra[1,2-d]imidazole-6,11-dione homologues” (2009).

Experiments:
Assay type in all cases: functional
[1] = tested on: MDA-MB-468; test: Antiproliferative activity against human MDA-MB-468 cells assessed as cell growth at 10 uM; conditions: read-out: Activity
Outline: (§1)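 NCI 60 cell line panel, single-dose screen (10^-5 M) run by the developmental therapeutics program protocol. Results are given as growth percent of treated cells relative to untreated control cells for each line.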

[2] = tested on: IGROV-1; test: Antiproliferative activity against human IGROV1 cells assessed as cell growth at 10 uM; conditions: read-out: Activity; outline: as §1
[3] = tested on: RXF 393; test: Antiproliferative activity against human RXF393 cells assessed as cell growth at 10 uM; conditions: read-out: Activity; outline: as §1
[4] = tested on: MDA-MB-231; test: Growth inhibition of human MDA-MB-231 cells
Outline: (§2)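 NCI 60 cancer cell line screen run per the Developmental Therapeutics Program protocol. Dose–response curves were plotted against log10 drug concentration for each cell line within its subpanel, and mean graph midpoint values were calculated.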

[5] = tested on: BT-549; test: Growth inhibition of human BT549 cells; outline: as §2
[6] = tested on: K562; test: Growth inhibition of human K562 cells; outline: as §2
[7] = tested on: MOLT-4; test: Growth inhibition of human MOLT4 cells; outline: as §2
[8] = tested on: A549; test: Growth inhibition of human A549 cells; outline: as §2
[9] = tested on: EKVX; test: Growth inhibition of human EKVX cells; outline: as §2
[10] = tested on: HOP-92; test: Growth inhibition of human HOP92 cells; outline: as §2
[11] = tested on: NCI-H226; test: Growth inhibition of human NCI-H226 cells; outline: as §2
[12] = tested on: NCI-H23; test: Growth inhibition of human NCI-H23 cells; outline: as §2
[13] = tested on: NCI-H460; test: Growth inhibition of human NCI-H460 cells; outline: as §2
[14] = tested on: HCC 2998; test: Growth inhibition of human HCC2998 cells; outline: as §2
[15] = tested on: HCT-116; test: Growth inhibition of human HCT116 cells; outline: as §2
[16] = tested on: HT-29; test: Growth inhibition of human HT-29 cells; outline: as §2
[17] = tested on: KM12; test: Growth inhibition of human KM12 cells; outline: as §2
[18] = tested on: SW-620; test: Growth inhibition of human SW620 cells
Outline: (§3)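 Assayed in the NCI 60 human cancer cell line panel under the Developmental Therapeutics Program protocol. For each line, dose–response curves were plotted against log10 drug concentration. In the one-dose screen at 10^-5 M, growth was given as percent of untreated control cells, and mean graph midpoint values were averaged.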

[19] = tested on: SF-268; test: Growth inhibition of human SF268 cells; outline: as §3
[20] = tested on: SF-295; test: Growth inhibition of human SF295 cells; outline: as §3
[21] = tested on: SF-539; test: Growth inhibition of human SF539 cells; outline: as §3
[22] = tested on: SNB-19; test: Growth inhibition of human SNB19 cells; outline: as §3
[23] = tested on: SNB-75; test: Growth inhibition of human SNB75 cells; outline: as §3
[24] = tested on: LOX IMVI; test: Growth inhibition of human LOXIMVI cells; outline: as §2
[25] = tested on: M14; test: Growth inhibition of human M14 cells; outline: as §2
[26] = tested on: SK-MEL-28; test: Growth inhibition of human SK-MEL-28 cells; outline: as §3
[27] = tested on: UACC-62; test: Growth inhibition of human UACC62 cells; outline: as §3
[28] = tested on: OVCAR-3; test: Growth inhibition of human OVCAR-3 cells; outline: as §2
[29] = tested on: OVCAR-5; test: Growth inhibition of human OVCAR5 cells; outline: as §2
[30] = tested on: OVCAR-8; test: Growth inhibition of human OVCAR8 cells; outline: as §2
[31] = tested on: NCI/ADR-RES; test: Growth inhibition of human NCI/ADR-RES cells; outline: as §2
[32] = tested on: SK-OV-3; test: Growth inhibition of human SKOV3 cells; outline: as §3
[33] = tested on: ACHN; test: Growth inhibition of human ACHN cells; outline: as §2
[34] = tested on: CAKI-1; test: Growth inhibition of human Caki1 cells; outline: as §2
[35] = tested on: RXF 393; test: Growth inhibition of human RXF393 cells; outline: as §3
[36] = tested on: SN12C; test: Growth inhibition of human SN12C cells; outline: as §3
[37] = tested on: TK-10; test: Growth inhibition of human TK10 cells; outline: as §3
[38] = tested on: UO-31; test: Growth inhibition of human UO31 cells; outline: as §3
[39] = tested on: DU-145; test: Growth inhibition of human DU145 cells; outline: as §2
[40] = read-out: LC50 (the source's name)

N#Cc1ccc(-c2nc3ccc4c(c3[nH]2)C(=O)c2ccccc2C4=O)cc1 was tested, and the growth at 10 µM [1] was 95%, the growth at 10 µM [2] was 66.3% and the growth at 10 µM [3] was 117%.

Work on CCc1nc2ccc3c(c2[nH]1)C(=O)c1ccccc1C3=O yielded a GI50 [4] of 8.86 µM, a TGI [4] greater than 100 µM and a GI50 [5] of 9.3 µM. The TGI [5] was greater than 100 µM, the GI50 [6] was greater than 100 µM and the TGI [6] was greater than 100 µM. The GI50 [7] was 4.22 µM, the TGI [7] was greater than 100 µM and the CC50 [7, 40] was greater than 100 µM. For the same compound, the GI50 [8] was 28.5 µM, the TGI [8] was greater than 100 µM and the CC50 [8, 40] was greater than 100 µM. It also gave a GI50 [9] of 4.6 µM, a TGI [9] greater than 100 µM and a CC50 [9, 40] greater than 100 µM. For the same compound, the GI50 [10] was 9.84 µM, the TGI [10] was 7.58 µM and the CC50 [10, 40] was greater than 100 µM. For the same compound, the GI50 [11] was 2.46 µM, the TGI [11] was greater than 100 µM and the CC50 [11, 40] was greater than 100 µM. It also gave a GI50 [12] of 12.1 µM, a TGI [12] greater than 100 µM and a CC50 [12, 40] greater than 100 µM. The GI50 [13] was 5.27 µM, the TGI [13] was greater than 100 µM and the CC50 [13, 40] was greater than 100 µM. For the same compound, the GI50 [14] was 18.8 µM, the TGI [14] was greater than 100 µM and the CC50 [14, 40] was greater than 100 µM. The GI50 [15] was 5.9 µM, the TGI [15] was greater than 100 µM and the CC50 [15, 40] was greater than 100 µM. The GI50 [16] was 16.1 µM, the TGI [16] was greater than 100 µM and the CC50 [16, 40] was greater than 100 µM. The GI50 [17] was 7.69 µM, the TGI [17] was greater than 100 µM and the CC50 [17, 40] was greater than 100 µM. For the same compound, the GI50 [18] was 19.8 µM, the TGI [18] was greater than 100 µM and the CC50 [18, 40] was greater than 100 µM. It also gave a GI50 [19] of 20.3 µM, a TGI [19] greater than 1000 µM and a CC50 [19, 40] greater than 100 µM. For the same compound, the GI50 [20] was 4.15 µM, the TGI [20] was greater than 100 µM and the CC50 [20, 40] was greater than 100 µM. For the same compound, the GI50 [21] was 11.7 µM, the TGI [21] was greater than 100 µM and the CC50 [21, 40] was greater than 100 µM. For the same compound, the GI50 [22] was 18.1 µM, the TGI [22] was greater than 100 µM and the CC50 [22, 40] was greater than 100 µM. The GI50 [23] was 62.5 µM, the TGI [23] was greater than 100 µM and the CC50 [23, 40] was greater than 100 µM. It also gave a GI50 [24] of 4.56 µM, a TGI [24] greater than 100 µM and a CC50 [24, 40] greater than 100 µM. For the same compound, the GI50 [25] was 7.42 µM, the TGI [25] was greater than 100 µM and the CC50 [25, 40] was greater than 100 µM. The GI50 [26] was greater than 100 µM, the TGI [26] was greater than 100 µM and the CC50 [26, 40] was greater than 100 µM. It also gave a GI50 [27] of 8.09 µM, a TGI [27] greater than 100 µM and a CC50 [27, 40] greater than 100 µM. It also gave a GI50 [28] of 16.5 µM, a TGI [28] greater than 100 µM and a CC50 [28, 40] greater than 100 µM. For the same compound, the GI50 [29] was 77.4 µM, the TGI [29] was greater than 100 µM and the CC50 [29, 40] was greater than 100 µM. It also gave a GI50 [30] of 23.2 µM, a TGI [30] greater than 100 µM and a CC50 [30, 40] greater than 100 µM. It also gave a GI50 [31] of 18.9 µM, a TGI [31] greater than 100 µM and a CC50 [31, 40] greater than 100 µM. The GI50 [32] was 2.59 µM, the TGI [32] was greater than 100 µM and the CC50 [32, 40] was greater than 100 µM. The GI50 [33] was 3.29 µM, the TGI [33] was greater than 100 µM and the CC50 [33, 40] was greater than 100 µM. The GI50 [34] was 1.17 µM, the TGI [34] was greater than 100 µM and the CC50 [34, 40] was greater than 100 µM. It also gave a GI50 [35] of 6.95 µM, a TGI [35] greater than 100 µM and a CC50 [35, 40] greater than 100 µM. The GI50 [36] was 13.6 µM, the TGI [36] was greater than 100 µM and the CC50 [36, 40] was greater than 100 µM. For the same compound, the GI50 [37] was 12.1 µM, the TGI [37] was greater than 100 µM and the CC50 [37, 40] was greater than 100 µM. For the same compound, the GI50 [38] was 1.33 µM, the TGI [38] was greater than 100 µM and the CC50 [38, 40] was greater than 100 µM. For the same compound, the GI50 [39] was 9.43 µM, the TGI [39] was greater than 100 µM and the CC50 [39, 40] was greater than 100 µM.

O=C1c2ccccc2C(=O)c2c1ccc1nc(-c3ccc4c(c3)OCO4)[nH]c21 gave a growth at 10 µM [1] of 96.4%, a growth at 10 µM [2] of 93.3% and a growth at 10 µM [3] of 120%.
